Experimental findings from ChEMBL document CHEMBL4196053, “Endoperoxide-8-aminoquinoline hybrids as dual-stage antimalarial agents with enhanced metabolic stability” (Eur J Med Chem, 2018) are described below.

Active and inactive are the calls of the source.

The test system of one series is Plasmodium falciparum. The series can be described thus: Antiplasmodial activity against chloroquine resistant Plasmodium falciparum W2 erythrocytic ring stage after 48 hrs using hypoxanthine by flow cytometric analysis. To be noted: W2, 48 h. The class given is functional, organism-based. The gist of the method:
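Ring-stage W2 P. falciparum synchronized with 5% sorbitol, about 1% parasitemia in human erythrocytes. Cells fixed in 2% formaldehyde, stained with 1 nM YOYO-1, infected cells counted by flow cytometry. IC50 taken against untreated controls; two experiments, four replicates each.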

A short description of series [1]: Cytotoxicity against human Caco2 cells assessed as reduction in cell viability after 72 hrs by neutral red dye based assay. To be noted: Caco-2 cells. The gist of the method: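 CaCo-2 cells grown in RPMI-1640 with 10% FBS and antibiotic-antimycotic at 37°C, 5% CO2. Exposed once confluent for 72 h to compound diluted in medium, organic solvent ≤1%. Medium then removed and cells washed with PBS.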

Series [2] deals with Plasmodium berghei. The series can be described thus: Antiplasmodial activity against luciferase expressing Plasmodium berghei infected in human HuH7 cells preincubated for 1 hr followed by parasite infection measured after 48 hrs by bioluminescence analysis. The class given is functional, organism-based. To be noted: Huh-7. The gist of the method: (§1)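 Huh-7 hepatoma cells (1.0 × 10^4/well) seeded the day before. Compound-containing medium added about 1 h before infection with fresh firefly luciferase-expressing P. berghei sporozoites from Anopheles stephensi salivary glands, then spun 1700 g for 5 min. DMSO vehicle in controls. Parasite load read by bioluminescence 48 h post-infection. Initial screen at fixed concentrations; EC50 from nonlinear regression of normalized dose-response data.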

The next series has as its system Huh-7. The series can be described thus: Cytotoxicity against human HuH7 cells assessed as reduction in cell viability at 10 uM after 48 hrs by Alamar blue assay. The class given is cell-based. As to conditions: huh-7, 48 h. The method in brief:
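Huh-7 cells seeded and infected with P. berghei sporozoites as in the liver-stage assay, with compound added about 1 h before infection and DMSO vehicle in controls. Host cell viability read by AlamarBlue fluorescence 48 h post-infection.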
Background: Resazurin is reduced to fluorescent resorufin, in cell work by metabolically active cells.

Series [3] can be described thus: Selectivity index, ratio of CC50 for human Caco2 cells to IC50 for chloroquine resistant Plasmodium falciparum W2 erythrocytic ring stage. To be noted: Caco-2 cells, read-out: Ratio CC50/IC50. The class given is toxicity.
Series [4] is described as follows: Half life in rat liver microsomes at […] in presence of NADPH by HPLC analysis. The class given is ADME, microsome. In general terms: Liver microsomes are a subcellular fraction often used to study metabolism.
A short description of series [5]: Intrinsic clearance in rat liver microsomes assessed per mg protein at […] in presence of NADPH by HPLC analysis. The class given is ADME, microsome. As to conditions: read-out: CLH.
Series [6] has as its system Plasmodium berghei. The series can be described thus: Antiplasmodial activity against luciferase expressing Plasmodium berghei sporozoites infected in human HuH7 cells at 10 uM preincubated for 1 hr followed by parasite infection measured after 48 hrs by bioluminescence analysis relative to control. The class given is functional. The gist of the method:
as §1

In series [7] the test system is Plasmodium berghei. The series can be described thus: Antiplasmodial activity against luciferase expressing Plasmodium berghei sporozoites infected in human HuH7 cells at 2 uM preincubated for 1 hr followed by parasite infection measured after 48 hrs by bioluminescence analysis relative to control. The class given is functional. The method in brief:
as §1

By EC50 is commonly meant the concentration needed to bring the measured effect to its halfway point. The low end stands for an effect from little substance, the high end for a need for much substance. Usually CC50 stands for the concentration that lowers cell viability or growth by half. Usually half-life stands for the time needed for the level to fall by half in the phase considered. `COc1cc(NC(C)CCCNC(=O)C2CCC3(CC2)OOC2(OO3)C3CC4CC(C3)CC2C4)c2ncccc2c1-c1ccc(C(F)(F)F)cc1` (configuration not stated): the EC50 is 60 nM with Plasmodium falciparum and 4120 nM in the series on Plasmodium berghei [2]. Also, in [1], the CC50 at 72 h was over 50 µM. In addition, the Activity entry is “Non-Toxic” with Huh-7 and over 50% in the series with Plasmodium berghei [7]. Besides, in [3], the selectivity ratio was over 1000. Moreover, in [4], the half-life was determined as 100 min. Also, in series [5], the microsomal CLint turned out to be 13.9 µL/min/mg. Also, in the series on Plasmodium berghei [6], the result was Active.
`COc1cc(NC(C)CCCNC(=O)C2CCC3(CC2)OOC2(OO3)C3CC4CC(C3)CC2C4)c2ncccc2c1-c1ccc(Cl)cc1` (configuration not stated): the concentration giving a half-maximal response (EC50) in the series on Plasmodium falciparum amounted to 75 nM; in the series with Plasmodium berghei [2], 2810 nM. The CC50 at 72 h in [1] is over 50 µM. The Activity result with Huh-7 is “Non-Toxic”; in the series with Plasmodium berghei [7], over 50%. Also, in series [3], the selectivity ratio was over 1000. Besides, in series [4], the half-life was 129 min. For the same molecule, the microsomal CLint in series [5] was determined as 10.7 µL/min/mg. Besides, the result in the series with Plasmodium berghei [6] was Active.
As for `COc1cc(NC(C)CCCNC(=O)C2CCC3(CC2)OOC2(OO3)C3CC4CC(C3)CC2C4)c2ncccc2c1-c1ccc(F)cc1` (configuration not stated), the EC50 worked out at 57 nM with Plasmodium falciparum and 2380 nM with Plasmodium berghei [2]. In addition, the CC50 at 72 h in series [1] is over 50 µM. Besides, the Activity entry with Huh-7 was “Non-Toxic”; in the series on Plasmodium berghei [7], over 50%. The selectivity ratio in series [3] was over 1000. In addition, the half-life in series [4] turned out to be 40 min. In addition, the microsomal CLint in series [5] is 34.6 µL/min/mg. Besides, the result with Plasmodium berghei [6] was Active.
